These results are taken from ChEMBL document CHEMBL4028809, “Dual-tail approach to discovery of novel carbonic anhydrase IX inhibitors by simultaneously matching the hydrophobic and hydrophilic halves of the active site” (Eur J Med Chem, 2017).

The target of one experiment is Carbonic anhydrase 2 (Homo sapiens, UniProt P00918). The experiment is described as follows: Inhibition of recombinant human carbonic anhydrase 2 using 4-nitrophenylacetate as substrate pretreated for 15 mins prior to test by spectrophotometric method.
The target of the next experiment is Carbonic anhydrase 9 (Homo sapiens, UniProt Q16790). The experiment is described as follows: Inhibition of recombinant human carbonic anhydrase 9 using 4-nitrophenylacetate as substrate pretreated for 15 mins prior to test by spectrophotometric method.
Experiment [1] has as its system HT-29. The experiment is described as follows: Cytotoxicity against human HT-29 cells assessed as cell viability at 100 uM after 72 hrs under normoxic condition by MTT assay relative to control. The settings on record: for viability at 100 µM: HT-29, 72 h, read-out: Activity. In kind it is functional. The method in brief:
(§1)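 HT-29 or MDA-MB-231 cells seeded at 5 × 10^4 per well and stabilized 24 h at 37 °C, then exposed to a single 0.1 mM dose for 72 h, in hypoxia (0.5% O2, 5% CO2, balance N2, modular chamber) or normoxia (20% O2, 5% CO2). MTT at 5 mg/mL added for 4 h; formazan dissolved in DMSO; absorbance read at 540 nm.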

For experiment [2], the system named is MDA-MB-231. As to the kind of experiment: Cytotoxicity against human MDA-MB-231 cells assessed as cell viability at 100 uM after 72 hrs under hypoxic condition by MTT assay. In kind it is functional. The settings on record: for viability at 100 µM: MDA-MB-231, 72 h, read-out: Activity. The method in brief: as §1
Experiment [3] deals with HT-29. The experiment is described as follows: Cytotoxicity against human HT-29 cells assessed as cell viability at 100 uM after 72 hrs under hypoxic condition condition by MTT assay relative to control. In kind it is functional. The settings on record: for viability at 100 µM: HT-29, 72 h, read-out: Activity. The method in brief:
as §1

The subject of experiment [4] is MDA-MB-231. The experiment is described as follows: Cytotoxicity against human MDA-MB-231 cells assessed as cell viability at 100 uM after 72 hrs under normoxic condition by MTT assay. It is filed as functional. The settings on record: for viability at 100 µM: MDA-MB-231, 72 h, read-out: Activity. The method in brief:
as §1

The structures appear in SMILES notation. Active and inactive are the calls of the source. The rule behind the calls is not given here.

`N[C@@H]1[C@@H](O)[C@H](O)[C@@H](CO)O[C@H]1NC(=S)Nc1ccc(S(N)(=O)=O)cc1`: the IC50 was found to be 203 nM on Carbonic anhydrase 2 and 667 nM at Carbonic anhydrase 9.

Consider `COc1ccc(/C=C/C(=O)N[C@@H]2[C@@H](O)[C@H](O)[C@@H](CO)O[C@H]2NC(=S)Nc2ccc(S(N)(=O)=O)cc2)cc1`, for which the viability at 100 µM in the experiment on HT-29 [1] fell in the range of 73 to 79%; in the experiment with MDA-MB-231 [2], 69.5 to 79.9%; with HT-29 [3], 63 to 77%; in the experiment with MDA-MB-231 [4], 89 to 99%. Further, the IC50 at Carbonic anhydrase 9 worked out at 152 nM.

On to `COc1cc(/C=C/C(=O)N[C@@H]2[C@@H](O)[C@H](O)[C@@H](CO)O[C@H]2NC(=S)Nc2ccc(S(N)(=O)=O)cc2)cc(OC)c1OC`, for which the viability at 100 µM in the experiment on HT-29 [1] lay in the range of 73 to 79%; in the experiment with MDA-MB-231 [2], 69.5 to 79.9%; in the experiment on HT-29 [3] it was 63 to 77%; with MDA-MB-231 [4], 89 to 99%. The IC50 at Carbonic anhydrase 9 is 46 nM.

In the case of `COc1ccc(/C=C/C(=O)O)cc1` [4-METHOXYCINNAMIC ACID], the results for the IC50 on Carbonic anhydrase 2 and on Carbonic anhydrase 9 were 760000 nM and 850000 nM, respectively.

With `COc1cc(OC)c(OC)cc1/C=C/C(=O)N[C@@H]1[C@@H](O)[C@H](O)[C@@H](CO)O[C@H]1NC(=S)Nc1ccc(S(N)(=O)=O)cc1`, the viability at 100 µM lay within 73 to 79% in the experiment with HT-29 [1], 69.5 to 79.9% in the experiment on MDA-MB-231 [2], 63 to 77% in the experiment with HT-29 [3] and 89 to 99% in the experiment with MDA-MB-231 [4]. Further, the IC50 on Carbonic anhydrase 9 is 37 nM.

With `COc1ccccc1/C=C/C(=O)N[C@@H]1[C@@H](O)[C@H](O)[C@@H](CO)O[C@H]1NC(=S)Nc1ccc(S(N)(=O)=O)cc1`, the viability at 100 µM was 73 to 79% in the experiment on HT-29 [1], 69.5 to 79.9% in the experiment on MDA-MB-231 [2], 63 to 77% in the experiment on HT-29 [3] and 89 to 99% in the experiment on MDA-MB-231 [4]. In addition, the IC50 at Carbonic anhydrase 9 worked out at 60 nM.

Regarding `COc1ccc(/C=C/C(=O)N[C@@H]2[C@@H](O)[C@H](O)[C@@H](CO)O[C@H]2NC(=S)Nc2ccc(S(N)(=O)=O)cc2)c(OC)c1`, the outcome in the experiment on HT-29 [1], in the experiment with MDA-MB-231 [2], in the experiment with HT-29 [3] and with MDA-MB-231 [4] was inactive. Further, the half-maximal inhibitory concentration (IC50) on Carbonic anhydrase 9 turned out to be 7 nM.

`COc1cccc(/C=C/C(=O)N[C@@H]2[C@@H](O)[C@H](O)[C@@H](CO)O[C@H]2NC(=S)Nc2ccc(S(N)(=O)=O)cc2)c1OC`: the viability at 100 µM lay within 73 to 79% in the experiment on HT-29 [1], 69.5 to 79.9% in the experiment on MDA-MB-231 [2], 63 to 77% with HT-29 [3] and 89 to 99% in the experiment with MDA-MB-231 [4]. Besides, at Carbonic anhydrase 9, the IC50 is 33 nM.

With `COc1ccc(/C=C/C(=O)N[C@H]2[C@H](OC)O[C@H](CO)[C@@H](O)[C@@H]2O)cc1`, the IC50 on Carbonic anhydrase 9 was found to be 20000 nM.

As to `CC(=O)Nc1nnc(S(N)(=O)=O)s1`, the result with HT-29 [1], in the experiment with MDA-MB-231 [2], in the experiment with HT-29 [3] and with MDA-MB-231 [4] was inactive.

As to `COc1cccc(/C=C/C(=O)N[C@@H]2[C@@H](O)[C@H](O)[C@@H](CO)O[C@H]2NC(=S)Nc2ccc(S(N)(=O)=O)cc2)c1`, the viability at 100 µM in the experiment with HT-29 [1] fell in the range of 73 to 79%; with MDA-MB-231 [2], 69.5 to 79.9%; with HT-29 [3], 63 to 77%; in the experiment on MDA-MB-231 [4] it was 89 to 99%. Besides, at Carbonic anhydrase 9, the IC50 amounted to 95 nM.
